According to ChEMBL document CHEMBL3576774, “Dactylomelane diterpenes from the sea hare Aplysia depilans” (J Nat Prod, 2015):

Key:
Format in all cases: functional, cell-based
A-431 = experiment: Cytotoxic activity against human A431 cells assessed as reduction in cell growth incubated for 48 hrs by MTT assay; settings: A-431, 48 h
Outline: (§1)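 Monolayers maintained in DMEM with 10% FBS, penicillin/streptomycin at 37 °C, 5% CO2, and passaged at 80–90% confluence. Log-phase cells were seeded at 1 × 10^5 cells/mL and allowed to attach for 24 h. They were then exposed to DMSO-diluted compounds at various concentrations for 48 h. MTT was added at 0.5 mg/mL final for 4 h, dissolved in HCl/2-propanol, and read at 545 nm. Triplicates; IC50 from 3–4 experiments versus untreated control.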

MCF7 = experiment: Cytotoxic activity against human MCF7 cells assessed as reduction in cell growth incubated for 48 hrs by MTT assay; outline: as §1
HeLa = experiment: Cytotoxic activity against human HeLa cells assessed as reduction in cell growth incubated for 48 hrs by MTT assay; outline: as §1
A549 = experiment: Cytotoxic activity against human A549 cells assessed as reduction in cell growth incubated for 48 hrs by MTT assay; outline: as §1
HepG2 = experiment: Cytotoxic activity against human HepG2 cells assessed as reduction in cell growth incubated for 48 hrs by MTT assay; outline: as §1

| Structure (SMILES) | IC50 (A-431) [µM] | IC50 (MCF7; Homo sapiens, MCF7, 48 h) [µM] | IC50 (HeLa; Homo sapiens, HeLa, 48 h) [µM] | IC50 (A549; Homo sapiens, A549, 48 h) [µM] | IC50 (HepG2; Homo sapiens, HepG2, 48 h) [µM] | IC50 (MCF7; mcf7) [µM] | IC50 (HeLa; hela) [µM] | IC50 (A549; a549) [µM] | IC50 (HepG2; hepg2) [µM] |
| --- | --- | --- | --- | --- | --- | --- | --- | --- | --- |
| C=CC(C)(O)CC[C@@H]1C(=C)CC[C@H](Br)[C@@]1(C)CCC(OC)C(C)(C)O (relative stereo) | > 100 | > 100 | > 100 | > 100 | > 100 | – | – | – | – |
| C=CC(C)(O)CC[C@@H]1C(=C)CC[C@H](Br)[C@@]1(C)CCC(O)C(C)(C)O (relative stereo) | > 100 | > 100 | > 100 | > 100 | > 100 | – | – | – | – |
| C=CC(C)(O)CC[C@@H]1C(=C)CC[C@H](Br)[C@@]1(C)CCC(Br)C(C)(C)O (relative stereo; 3) | > 100 | > 100 | 91.8 | > 100 | > 100 | – | – | – | – |
| C=CC(C)(O)CC[C@@H]1C(=C)CC[C@H](Br)[C@@]1(C)CCC(O)C(C)(C)Cl (relative stereo) | > 100 | 71.5 | 61 | 94.1 | 48.7 | – | – | – | – |
| C=CC(C)(O)CC[C@@H]1C(=C)CC[C@H](Br)[C@@]1(C)CCC1OC1(C)C (relative stereo) | > 100 | 71.7 | 57.9 | > 100 | 53.8 | – | – | – | – |
| C=CC(C)(O)CC[C@H]1[C@](C)(CCC=C(C)C)[C@@H](Br)CC[C@@]1(C)O (some centres undefined) | > 100 | 78 | 91.7 | > 100 | > 100 | – | – | – | – |
| C=CC(C)(O)CC[C@@H]1C(=C)CC[C@H](Br)[C@@]1(C)CCC(O)C(=C)C (relative stereo) | > 100 | > 100 | > 100 | > 100 | > 100 | – | – | – | – |
| CCCCCCCCCCCCCCCCOP(=O)([O-])OCC[N+](C)(C)C [MILTEFOSINE] | 12 | 9.2 | 16.5 | 8.5 | 26.3 | – | – | – | – |
| C=CC(C)(O)CC[C@@H]1C(=C)CC[C@H](Br)[C@@]1(C)CCC(=O)C(C)C (some centres undefined) | > 100 | > 100 | 71.4 | > 100 | > 100 | – | – | – | – |
| C=CC(C)(O)CC[C@@H]1C(=C)CC[C@H](Br)[C@@]1(C)CCC(Br)C(C)(C)O (relative stereo; 2) | – | – | – | – | – | 60.7 | 47.4 | 86.9 | 66.3 |
